According to ChEMBL document CHEMBL5360579, “Exploring the anticancer activity and the mechanism of action of pyrrolomycins F obtained by microwave-assisted total synthesis” (Eur J Med Chem, 2023):
pIC50: −log10 of the molar value. The source made the active and inactive calls. No cut-off for these calls is given here.

What was measured:
HCT-116 [1] = assay: Cytotoxicity against human HCT-116 cells assessed as inhibition of cell proliferation incubated for 48 hrs by MTT assay; type: functional, cell-based; conditions: HCT-116, 48 h
In short: (§1)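 Cells kept in DMEM with 10% heat-inactivated FBS, penicillin/streptomycin, 37 °C, 5% CO2. Plated at 5×10^3 cells/well and left 24 h, then exposed 48 h to 80, 20, 5, 1.25, 0.31 and 0.078 µM (diluted from 5 mM DMSO stocks). MTT added for 2 h at 37 °C, formazan dissolved in DMSO, A570 read. Blank subtracted, viability taken relative to untreated cells. IC50 from a sigmoidal fit of % inhibition vs log concentration. Three experiments, each in triplicate.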

MCF7 [2] = assay: Cytotoxicity against human MCF7 cells assessed as inhibition of cell proliferation incubated for 48 hrs by MTT assay; type: functional, cell-based; conditions: MCF7, 48 h; in short: as §1
MCF7 [3] = assay: Induction of morphological changes in human MCF7 cells assessed as appearance of flattened cells at 1 uM incubated for 48 hrs by inverted phase-contrast microscopic analysis; type: functional, cell-based
HCT-116 [4] = assay: Induction of morphological changes in human HCT-116 cells assessed as appearance of filamentous protrusions at 0.5 uM incubated for 48 hrs by inverted phase-contrast microscopic analysis; type: functional, cell-based
MCF7 [5] = assay: Induction of morphological changes in human MCF7 cells assessed as development of long elongations from filamentous protrusions resembling filopodia at 1 uM incubated for 48 hrs by inverted phase-contrast microscopic analysis; type: functional, cell-based
TERT-RPE1 = assay: Induction of morphological changes in hTERT-RPE1 cells at 5 uM incubated for 48 hrs by inverted phase-contrast microscopic analysis; type: toxicity, cell-based; conditions: human, tert-rpe1, 48 h
HCT-116 [6] = assay: Induction of morphological changes in human HCT-116 cells assessed as appearance of elongated fusiform-shaped cells at 0.5 uM incubated for 48 hrs by scanning electron microscopic analysis; type: functional, cell-based
In short: (§2)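 HCT116 on coverslips, treated 48 h at 0.5 µM. Coverslips rinsed in PBS pH 7.4, fixed in 4% glutaraldehyde for 30 min at 4 °C, then imaged by scanning electron microscopy at 5000X and 20000X.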

HCT-116 [7] = assay: Induction of morphological changes in human HCT-116 cells assessed as leakage and perforation of cell membranes at 0.5 uM incubated for 48 hrs by scanning electron microscopic analysis; type: functional, cell-based; in short: as §2
HCT-116 [8] = assay: Induction of morphological changes in human HCT-116 cells assessed as intensive membrane ruffling and blebbing at 0.5 uM incubated for 48 hrs by scanning electron microscopic analysis; type: functional, cell-based; in short: as §2
HCT-116 [9] = assay: Induction of apoptosis in human HCT-116 cells assessed as nuclear fragmentation at 0.5 uM incubated for 48 hrs by Hoechst 33342 staining based analysis; type: functional, cell-based
In short: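 HCT116 on coverslips at 5×10^4 cells/well, treated 48 h at 0.5 µM after 24 h attachment. PBS-washed, stained 10 min with Hoechst 33342 (final 1 µg/ml). Nuclei inspected at once by fluorescence microscopy at 640X for chromatin condensation and nuclear fragmentation.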

HCT-116 [10] = assay: Induction of autophagy in human HCT-116 cells assessed as upregulation of Atg-7 protein expression at 0.5 uM incubated for 48 hrs by Western blot analysis; type: functional, cell-based
HCT-116 [11] = assay: Induction of autophagy in human HCT-116 cells assessed as upregulation of Beclin-1 protein expression at 0.5 uM incubated for 48 hrs by Western blot analysis; type: functional, cell-based
HCT-116 [12] = assay: Upregulation of cofilin protein expression in human HCT-116 cells at 0.5 uM incubated for 48 hrs by Western blot analysis; type: functional, cell-based
HCT-116 [13] = assay: Induction of intracellular ROS generation in human HCT-116 cells at IC50 measured after 48 hrs by DCFH-DA staining based fluorescence microscopic analysis; type: functional, cell-based
In short: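 HCT116 on coverslips at 5×10^4 cells/well, treated 48 h at the IC50 concentration. Loaded with 10 µM DCFH-DA for 30 min at 37 °C, then imaged by fluorescence microscopy at 640X.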

HCT-116 [14] = assay: Induction of cell death in human HCT-116 cells assessed as loss of membrane integrity at 0.5 uM incubated for 48 hrs by acridine orange and ethidium bromide staining based fluorescence microscopic analysis; type: functional
In short: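 HCT116 on coverslips (5×10^4 cells/well), 24 h attachment, then exposed 48 h to 0.5 µM. PBS-washed and stained a few minutes with a 1:1 mix of acridine orange (100 µg/mL) and ethidium bromide (100 µg/mL). Viewed at once by fluorescence microscopy at 640X, scoring green vs orange nuclei and punctate cytoplasmic staining.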

[15] = Selectivity index, ratio of IC50 for hTERT-RPE1 cells to IC50 for human HCT-116 cells; type: toxicity; conditions: hTERT-RPE1 cells versus HCT-116 cells, read-out: Ratio IC50
In short: (§3)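 Ratio of the hTERT-RPE-1 MTT IC50 to the IC50 in HCT116 or MCF-7. Each IC50 comes from a 48 h MTT assay (0.078–80 µM, sigmoidal fit), three experiments in triplicate.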

[16] = Selectivity index, ratio of IC50 for hTERT-RPE1 cells to IC50 for human MCF7 cells; type: toxicity; conditions: hTERT-RPE1 cells versus MCF7 cells, read-out: Ratio IC50; in short: as §3
HCT-116 [17] = assay: Cytotoxicity against human HCT-116 cells assessed as reduction in colony formation treated for 48 hrs and measured after 10 days post last treatment by crystal violet staining based analysis; type: functional, cell-based; conditions: dose 0.1-5 µM, time 9.0 day, in the assay text read “7 days” for “10 days”
In short: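 HCT116 seeded at 5×10^4 cells/well. After 24 h, treated 48 h at 0.1–0.5 and 5 µM, then grown a further 7 days. Fixed and stained 30 min with 6.0% glutaraldehyde plus 0.5% crystal violet, then washed. Dye taken up in 5% acetic acid and read at 592 nm.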

HCT-116 [18] = assay: Induction of autophagy in human HCT-116 cells assessed as upregulation of LC3-II expression at 0.5 uM incubated for 48 hrs by Western blot analysis; type: functional, cell-based
HCT-116 [19] = assay: Induction of autophagy in human HCT-116 cells assessed as downregulation of LC3B-I expression at 0.5 uM incubated for 48 hrs by Western blot analysis; type: functional, cell-based

Row | Compound | pIC50 (HCT-116 [1]) | pIC50 (MCF7 [2]) | Activity (MCF7 [3]) | Activity (HCT-116 [4]) | Activity (MCF7 [5]) | Activity (TERT-RPE1) | Activity (HCT-116 [6]) | Activity (HCT-116 [7]) | Activity (HCT-116 [8]) | Activity (HCT-116 [9]) | Activity (HCT-116 [10]) | Activity (HCT-116 [11]) | Activity (HCT-116 [12]) | Activity (HCT-116 [13]) | Activity (HCT-116 [14]) | selectivity ratio [15] | selectivity ratio [16] | Activity (HCT-116 [17]) | Activity (HCT-116 [18]) | Activity (HCT-116 [19])
1 | O=C(c1cc(Br)cc(Br)c1O)c1[nH]c(Br)c(Br)c1Br | 5.89 | 5.92 | Active | Active | Active | Non-Toxic | Active | Active | Active | inactive | Active | Active | Active | Active | Active |  |  |  |  | 
2 | O=C(c1cc(Br)ccc1O)c1[nH]c(Br)c(Cl)c1Br | 6.31 | 6.14 | Active | Active | Active | Non-Toxic | Active | Active | Active | inactive |  |  | Active | Active | Active | ~100 | ~100 | Dose-Dependent Effect |  | 
3 | O=C(c1cc(Br)ccc1O)c1[nH]c(Cl)c(Br)c1Br | 6.39 | 6.19 | Active | Active | Active | Non-Toxic | Active | Active | Active | inactive |  |  | Active | Active | Active | ~100 | ~100 | Dose-Dependent Effect | Active | Active
4 | O=C(c1cc(Br)ccc1O)c1[nH]c(Br)c(Br)c1Br | 6.46 | 6.21 | Active | Active | Active | Non-Toxic | Active | Active | Active | inactive |  |  | Active | Active | Active | ~100 | ~100 | Dose-Dependent Effect |  | 
5 | O=C(c1cc(Br)ccc1O)c1[nH]c(Cl)c(Cl)c1Br | 6.06 | 5.92 | Active | Active | Active | Non-Toxic | Active | Active | Active | inactive |  |  | Active | Active | Active | ~100 | ~100 | Dose-Dependent Effect | Active | Active
